From ChEMBL document CHEMBL1131800, “Novel carbonic anhydrase isozymes I, II and IV activators incorporating sulfonyl-histamino moieties” (Bioorg Med Chem Lett, 1999)

Legend:
[1] = target: T1, Carbonic anhydrase 4 (Bos taurus) (UniProt Q95323); assay: In vitro […] activity against bovine carbonic anhydrase IV (bCA IV) purified from lung microsomes.
T1 sequence (whole entry): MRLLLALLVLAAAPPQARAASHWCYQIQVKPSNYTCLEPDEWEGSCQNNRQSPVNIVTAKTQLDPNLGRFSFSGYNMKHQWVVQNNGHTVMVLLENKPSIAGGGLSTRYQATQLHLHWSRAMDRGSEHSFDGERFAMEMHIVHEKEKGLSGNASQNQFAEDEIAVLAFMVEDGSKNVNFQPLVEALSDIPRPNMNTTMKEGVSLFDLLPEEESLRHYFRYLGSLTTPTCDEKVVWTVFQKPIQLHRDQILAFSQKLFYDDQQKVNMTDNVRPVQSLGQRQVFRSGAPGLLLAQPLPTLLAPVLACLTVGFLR
In short: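 Bovine lung microsomal CA IV (31 nM) was preincubated 10 min at room temperature with activator, then assayed by the esterase method. 4-Nitrophenolate formation was measured at pH 7.40 (ε 18,400 M-1·cm-1), minus the uncatalysed rate. Activator came from a 1 mM aqueous stock diluted to 0.1 nM. Ka is the mean of ≥3 runs.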

[2] = target: Carbonic anhydrase 1 (Homo sapiens) (UniProt P00915); assay: In vitro binding affinity against human carbonic anhydrase I (hCA-I human cloned isozyme).
In short: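 Human cloned CA I (12 nM) preincubated 10 min at room temperature with activator, then esterase assay on 4-nitrophenyl ester hydrolysis. Read-out was 4-nitrophenolate (ε 18,400 M-1·cm-1) at pH 7.40, with nonenzymatic rate subtracted. Activator stock was 1 mM in distilled-deionized water, diluted down to 0.1 nM. Ka is the mean of ≥3 determinations.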

[3] = target: Carbonic anhydrase 2 (Homo sapiens) (UniProt P00918); assay: In vitro binding affinity against human carbonic anhydrase II (hCA-II human cloned isozyme).
In short: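 Human cloned CA II (3.5 nM) preincubated 10 min at room temperature with activator, then esterase assay following 4-nitrophenolate formation (ε 18,400 M-1·cm-1) at pH 7.40. Nonenzymatic hydrolysis was subtracted. Activator was diluted in water from a 1 mM stock down to 0.1 nM. Activation constant Ka is the mean of at least three determinations.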

Chain of Carbonic anhydrase 1 (Homo sapiens) (P00915 2-261 limits assumed): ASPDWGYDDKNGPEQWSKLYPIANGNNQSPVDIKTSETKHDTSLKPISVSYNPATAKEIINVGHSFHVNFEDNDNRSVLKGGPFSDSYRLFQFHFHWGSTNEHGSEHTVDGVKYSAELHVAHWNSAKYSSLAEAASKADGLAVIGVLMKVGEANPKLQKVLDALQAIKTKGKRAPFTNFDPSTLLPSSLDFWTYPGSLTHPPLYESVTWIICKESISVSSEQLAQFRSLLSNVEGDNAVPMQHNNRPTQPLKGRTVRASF

SMILES	Ka [1] [µM]	Ka [2] [µM]	Ka [3] [µM]
COc1ccc(S(=O)(=O)NCCc2c[nH]cn2)cc1	6.5	0.2	22
O=S(=O)(NCCc1c[nH]cn1)c1cc(Cl)ccc1Cl	0.1	0.08	5
O=S(=O)(NCCc1c[nH]cn1)C(F)(F)F	0.15	0.013	1.2
O=S(=O)(NCCc1c[nH]cn1)c1ccc(I)cc1	3.2	0.08	10
O=C(O)c1ccccc1S(=O)(=O)NCCc1c[nH]cn1	0.12	0.06	1.2
Cc1ccc(S(=O)(=O)NC(=O)NCCc2c[nH]cn2)cc1	0.02	0.005	0.1
O=[N+]([O-])c1cccc(S(=O)(=O)NCCc2c[nH]cn2)c1	1.5	0.12	9
O=C(O)c1c(Br)c(Br)c(Br)c(Br)c1S(=O)(=O)NCCc1c[nH]cn1	0.1	0.05	0.3
CN(C)c1cccc2c(S(=O)(=O)NCCc3c[nH]cn3)cccc12	3.2	0.28	9
Cc1ccccc1S(=O)(=O)NC(=O)NCCc1c[nH]cn1	0.03	0.006	0.15
Cc1cc(C)c(S(=O)(=O)NCCc2c[nH]cn2)c(C)c1	5.9	0.25	35
O=S(=O)(NCCc1c[nH]cn1)c1ccc(F)cc1	2.4	0.11	12
O=[N+]([O-])c1ccc(S(=O)(=O)NCCc2c[nH]cn2)cc1	1.8	0.14	10
O=C(O)c1cccc(S(=O)(=O)NCCc2c[nH]cn2)c1	0.07	0.05	0.5
O=C(NCCc1c[nH]cn1)NS(=O)(=O)c1ccc(Cl)cc1	0.01	0.003	0.08
O=S(=O)(NCCc1c[nH]cn1)C(Cl)(Cl)Cl	3.6	0.018	13
O=[N+]([O-])c1ccccc1S(=O)(=O)NCCc1c[nH]cn1	1.6	0.13	8
O=S(=O)(NCCc1c[nH]cn1)c1ccc2ccccc2c1	3.5	0.24	9
CC(=O)Nc1ccc(S(=O)(=O)NCCc2c[nH]cn2)cc1	6	0.21	20

SMILES	Ka [1] [µM]	Ka [2] [µM]	Ka [3] [µM]
O=S(=O)(NCCc1c[nH]cn1)c1c(F)c(F)c(F)c(F)c1F	0.04	0.006	0.1
O=S(=O)(NCCc1c[nH]cn1)c1cccs1	1.1	0.09	5
O=[N+]([O-])c1ccc(S(=O)(=O)NCCc2c[nH]cn2)cc1Cl	1.4	0.12	6
O=C(O)c1ccc(S(=O)(=O)NCCc2c[nH]cn2)cc1	0.1	0.06	0.8
O=S(=O)(NCCc1c[nH]cn1)c1ccc(Br)cc1	3	0.09	10
CC1(C)C2CCC1(CS(=O)(=O)NCCc1c[nH]cn1)C(=O)C2 (stereo unspecified)	5.4	0.17	15
CN(C)S(=O)(=O)NCCc1c[nH]cn1	5.3	0.15	13
O=S(=O)(NCCc1c[nH]cn1)c1ccccc1	5	0.21	30
O=S(=O)(NCCc1c[nH]cn1)C(F)(F)C(F)(F)C(F)(F)C(F)(F)F	0.05	0.01	0.9
O=S(=O)(NCCc1c[nH]cn1)c1cc(Cl)cc(Cl)c1O	0.09	0.1	7
NCCc1c[nH]cn1	41	2	125
O=S(=O)(NCCc1c[nH]cn1)c1ccc(Cl)cc1	2.5	0.1	13
O=S(=O)(NCCc1c[nH]cn1)C(F)(F)C(F)(F)C(F)(F)C(F)(F)C(F)(F)C(F)(F)C(F)(F)C(F)(F)F	0.03	0.007	0.5
O=S(=O)(Cc1ccccc1)NCCc1c[nH]cn1	5.4	0.18	34
O=S(=O)(NCCc1c[nH]cn1)c1cccc2ccccc12	3.6	0.26	10
Cc1ccc(S(=O)(=O)NCCc2c[nH]cn2)cc1	7	0.24	28
O=C(NCCc1c[nH]cn1)NS(=O)(=O)c1ccc(F)cc1	0.02	0.004	0.09
Nc1ccc(S(=O)(=O)NCCc2c[nH]cn2)cc1	4.1	0.13	14
